The results in this text go back to ChEMBL document CHEMBL1131294, “Universal template approach to drug design: polyamines as selective muscarinic receptor antagonists” (J Med Chem, 1998).

pKi: −log10 of the molar value.

Experiment [1] concerns the target T1, Muscarinic acetylcholine receptor M1 (Rattus norvegicus, UniProt P08482).
T1 sequence (P08482 whole entry): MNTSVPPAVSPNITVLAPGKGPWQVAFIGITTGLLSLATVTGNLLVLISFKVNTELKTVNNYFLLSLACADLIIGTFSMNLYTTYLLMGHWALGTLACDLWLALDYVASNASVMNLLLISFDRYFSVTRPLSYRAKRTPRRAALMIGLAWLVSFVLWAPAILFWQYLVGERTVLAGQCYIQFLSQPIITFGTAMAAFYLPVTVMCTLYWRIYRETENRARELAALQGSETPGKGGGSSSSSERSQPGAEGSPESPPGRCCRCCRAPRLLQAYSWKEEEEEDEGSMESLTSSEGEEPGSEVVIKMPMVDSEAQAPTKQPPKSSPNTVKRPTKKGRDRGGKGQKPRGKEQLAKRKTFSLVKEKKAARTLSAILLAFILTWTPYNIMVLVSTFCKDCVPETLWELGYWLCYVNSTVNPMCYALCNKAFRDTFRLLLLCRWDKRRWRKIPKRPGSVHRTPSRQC
The experiment in a line: Binding affinity for rat cortex Muscarinic acetylcholine receptor M1. In a few lines:
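Rat cerebral cortex homogenate (200 µg protein) competed against 5 nM [3H]pirenzepine. Incubation 2 h at 25 °C in 50 mM sodium phosphate pH 7.4 with 2 mM MgCl2 and 1% BSA. Nonspecific binding defined with 10 µM atropine. Filtration on PEI-soaked glass-fiber filters. Ki by Cheng-Prusoff; at least three experiments, each in triplicate.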

For experiment [2], the target named is Muscarinic acetylcholine receptor M3 (Rattus norvegicus, UniProt P08483). The experiment in a line: Inhibition of [3H]NMS binding to rat submaxillary gland Muscarinic acetylcholine receptor M3. In a few lines:
(§1)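 Competition against 0.7-0.8 nM [3H]NMS using homogenates of rat heart (M2) or submaxillary gland (M3), 500 µg protein each, or NG 108-15 cells (M4), 600 µg protein. Incubation 2 h at 25 °C in 50 mM sodium phosphate pH 7.4 with 2 mM MgCl2 and 1% BSA. Nonspecific binding defined with 10 µM atropine. Filtration; Ki by Cheng-Prusoff; at least three experiments, each in triplicate.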

For experiment [3], the target named is Muscarinic acetylcholine receptor M3 (Cavia porcellus, UniProt Q8VH26). The experiment in a line: Antagonist affinity evaluated against Muscarinic acetylcholine receptor M3 in isolated guinea pig longitudinal Ileum. Type of experiment: functional, tissue-based. As to conditions: read-out: pA2 (converted). An outline of the steps:
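Guinea pig left atria (M2, negative inotropism, electrically driven at 1 Hz) and ileum longitudinal muscle (M3, contraction). Agonist: arecaidine propargyl ester. Ileum: isotonic recording, at least 30 min equilibration. APE curves (0.01-0.5 µM) taken at 30-min intervals, the second curve serving as control. After 60 min antagonist incubation the curve was repeated. Dose ratios at agonist EC50, 3-6 antagonist concentrations, 4-6 replicates each; pA2 from Schild plots constrained to slope -1.0.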

Experiment [4] concerns the target T2, Muscarinic acetylcholine receptor M4 (Rattus norvegicus, UniProt P08485).
T2 sequence (P08485 whole entry): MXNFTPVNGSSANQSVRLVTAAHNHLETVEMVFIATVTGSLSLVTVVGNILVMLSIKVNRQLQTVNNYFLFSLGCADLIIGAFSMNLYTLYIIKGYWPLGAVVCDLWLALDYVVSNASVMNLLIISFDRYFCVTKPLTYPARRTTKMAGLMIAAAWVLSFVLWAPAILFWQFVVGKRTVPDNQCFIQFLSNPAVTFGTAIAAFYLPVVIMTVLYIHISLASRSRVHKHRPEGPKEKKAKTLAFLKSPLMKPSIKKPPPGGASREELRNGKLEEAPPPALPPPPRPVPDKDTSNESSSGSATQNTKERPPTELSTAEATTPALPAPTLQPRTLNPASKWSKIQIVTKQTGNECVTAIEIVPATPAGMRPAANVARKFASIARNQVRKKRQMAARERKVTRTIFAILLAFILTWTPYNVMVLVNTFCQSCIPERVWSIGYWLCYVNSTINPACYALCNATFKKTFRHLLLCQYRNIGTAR
The experiment in a line: […] to Muscarinic acetylcholine receptor M4. An outline of the steps:
as §1

For experiment [5], the target named is Muscarinic acetylcholine receptor M2 (Cavia porcellus). The experiment in a line: Antagonist affinity evaluated against Muscarinic acetylcholine receptor M2 in isolated guinea pig left atrium. As to conditions: read-out: pA2 (converted).
In experiment [6] the target is T3, Muscarinic acetylcholine receptor M2 (Rattus norvegicus, UniProt P10980).
T3 sequence (P10980 whole entry): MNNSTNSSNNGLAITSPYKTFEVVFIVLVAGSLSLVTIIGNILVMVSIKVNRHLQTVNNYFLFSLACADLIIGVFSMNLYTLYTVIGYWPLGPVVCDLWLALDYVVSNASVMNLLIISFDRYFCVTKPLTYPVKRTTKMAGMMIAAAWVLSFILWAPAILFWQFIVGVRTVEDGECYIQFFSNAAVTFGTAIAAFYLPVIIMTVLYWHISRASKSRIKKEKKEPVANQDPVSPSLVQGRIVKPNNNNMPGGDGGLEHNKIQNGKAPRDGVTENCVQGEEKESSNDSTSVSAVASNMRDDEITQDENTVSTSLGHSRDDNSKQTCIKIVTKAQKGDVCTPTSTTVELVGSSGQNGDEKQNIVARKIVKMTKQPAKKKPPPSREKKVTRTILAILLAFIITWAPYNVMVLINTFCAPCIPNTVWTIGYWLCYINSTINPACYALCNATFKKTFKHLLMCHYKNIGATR
Briefly: Inhibition of [3H]NMS binding to rat heart Muscarinic acetylcholine receptor M2.

Chain of Muscarinic acetylcholine receptor M3 (Cavia porcellus, UniProt Q8VH26) (Q8VH26 whole entry): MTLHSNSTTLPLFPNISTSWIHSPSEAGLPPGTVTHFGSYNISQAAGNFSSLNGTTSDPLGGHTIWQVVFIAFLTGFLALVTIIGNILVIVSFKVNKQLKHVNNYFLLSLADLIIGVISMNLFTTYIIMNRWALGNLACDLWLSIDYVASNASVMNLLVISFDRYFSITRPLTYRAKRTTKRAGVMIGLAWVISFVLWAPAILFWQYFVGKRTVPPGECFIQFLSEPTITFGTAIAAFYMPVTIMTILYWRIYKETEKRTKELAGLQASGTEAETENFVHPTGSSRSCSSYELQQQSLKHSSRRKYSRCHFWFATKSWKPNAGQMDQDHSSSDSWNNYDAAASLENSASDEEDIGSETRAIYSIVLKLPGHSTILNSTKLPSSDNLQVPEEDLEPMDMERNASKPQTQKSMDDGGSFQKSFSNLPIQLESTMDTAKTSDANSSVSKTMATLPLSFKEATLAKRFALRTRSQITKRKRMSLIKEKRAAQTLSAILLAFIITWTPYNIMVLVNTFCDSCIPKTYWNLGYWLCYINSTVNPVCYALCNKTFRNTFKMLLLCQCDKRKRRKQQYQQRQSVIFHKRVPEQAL
Chain of Muscarinic acetylcholine receptor M3 (Rattus norvegicus, UniProt P08483) (P08483 whole entry): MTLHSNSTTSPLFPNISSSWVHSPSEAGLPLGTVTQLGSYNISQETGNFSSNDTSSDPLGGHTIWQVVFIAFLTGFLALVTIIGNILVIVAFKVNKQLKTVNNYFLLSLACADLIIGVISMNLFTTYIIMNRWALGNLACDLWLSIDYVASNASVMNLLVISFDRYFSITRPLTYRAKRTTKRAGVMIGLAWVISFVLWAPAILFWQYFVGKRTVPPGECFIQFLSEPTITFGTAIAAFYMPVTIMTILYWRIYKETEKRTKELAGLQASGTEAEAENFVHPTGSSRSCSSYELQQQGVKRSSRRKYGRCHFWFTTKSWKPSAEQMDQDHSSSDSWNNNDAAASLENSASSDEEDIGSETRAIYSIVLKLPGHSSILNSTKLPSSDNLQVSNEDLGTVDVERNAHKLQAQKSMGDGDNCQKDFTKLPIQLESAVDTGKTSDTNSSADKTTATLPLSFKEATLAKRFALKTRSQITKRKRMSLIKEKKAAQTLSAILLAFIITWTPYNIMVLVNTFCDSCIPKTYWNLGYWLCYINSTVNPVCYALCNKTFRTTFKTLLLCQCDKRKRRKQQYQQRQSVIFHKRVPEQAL

One may read the pKi as −log10 of the Ki, conventionally taken in molar units. `CN(CCCCCCN)CCCCCCCCN(C)CCCCCCNCC(=O)N1c2ccccc2C(=O)Nc2cccnc21`: the figures for the negative logarithm of the Ki (pKi) in experiment [1], in experiment [2] and in experiment [4] were 8.36, 6.48 and 7.80, respectively. For the same compound, the Kb in experiment [3] is 0.275 µM.
Consider `CN(CCCCCCCCN(C)CCCCCCN(CC(=O)N1c2ccccc2NC(=O)c2cccnc21)CC(=O)N1c2ccccc2NC(=O)c2cccnc21)CCCCCCNCC(=O)N1c2ccccc2NC(=O)c2cccnc21`, for which the Kb in experiment [5] is 0.00251 µM; in experiment [3] it was 0.912 µM. The negative logarithm of the Ki (pKi) in experiment [1] is 7.90; in experiment [2] it was 6.40; in experiment [4] it was 7.40; in experiment [6], 9.04.
For the compound `CN(CCCCCCCCN(C)CCCCCCNCC(=O)N1c2ccccc2NC(=O)c2cccnc21)CCCCCCNCC(=O)N1c2ccccc2NC(=O)c2cccnc21`, the Kb in experiment [5] is 0.00525 µM; in experiment [3] it was 0.537 µM. Further, the pKi in experiment [1] was 7.84; in experiment [2], 5.59; in experiment [4], 7.44; in experiment [6], 7.68.
In the case of `CN(CCCCCCCCN(C)CCCCCCN(CC(=O)N1c2ccccc2NC(=O)c2cccnc21)CC(=O)N1c2ccccc2NC(=O)c2cccnc21)CCCCCCN(CC(=O)N1c2ccccc2NC(=O)c2cccnc21)CC(=O)N1c2ccccc2NC(=O)c2cccnc21`, the figures for the negative logarithm of the Ki (pKi) in experiment [1], in experiment [2] and in experiment [4] were 7.60, 5.60 and 6.80, respectively. Further, the Kb in experiment [3] was 1.62 µM.
As to `CN(CCCCCCCCN(C)CCCCCCN(CC(=O)N1c2ccccc2NC(=O)c2ccccc21)CC(=O)N1c2ccccc2NC(=O)c2ccccc21)CCCCCCNCC(=O)N1c2ccccc2NC(=O)c2ccccc21`, the Kb in experiment [5] is 0.0002 µM; in experiment [3], 0.0447 µM. The negative logarithm of the Ki (pKi) in experiment [1] was 9.02; in experiment [2], 6.96; in experiment [4], 7.38; in experiment [6] it was 9.36.
Take `CN(CCCCCCCCN(C)CCCCCCNCC(=O)N1c2ccccc2NC(=O)c2ccccc21)CCCCCCNCC(=O)N1c2ccccc2NC(=O)c2ccccc21`: the pKi in experiment [1] was 7.83; in experiment [2], 6.94; in experiment [4], 8.55. The Kb in experiment [3] is 0.112 µM.
With `CN(CCCCCCCCN(C)C(=O)CCCCCNCCCC(=O)N1c2ccccc2C(=O)Nc2cccnc21)C(=O)CCCCCN`, the Kb in experiment [5] was 0.000457 µM; in experiment [3], 0.00186 µM.
On to `CN(CCCCCCN)CCCCCCCCN(C)CCCCCCNCCCC(=O)N1c2ccccc2C(=O)Nc2cccnc21`, for which the pKi is 9.30 in experiment [1], 8.52 in experiment [2] and 8.84 in experiment [4]. Also, the Kb in experiment [3] is 0.00479 µM.
With `CN(CCCCCCN)CCCCCCCCN(C)CCCCCCNCCC(=O)N1c2ccccc2C(=O)Nc2cccnc21`, the figures for the Kb in experiment [5] and in experiment [3] were 0.00269 µM and 0.017 µM, respectively.
Turning to `CN(CCCCCCCCN(C)C(=O)CCCCCNCC(=O)N1c2ccccc2C(=O)Nc2cccnc21)C(=O)CCCCCNCC(=O)N1c2ccccc2C(=O)Nc2cccnc21`, the results for the Kb in experiment [5] and in experiment [3] were 0.000501 µM and 0.0724 µM, respectively.
As for `CN(CCCCCCCCN(C)C(=O)CCCCCN(CC(=O)N1c2ccccc2C(=O)Nc2cccnc21)CC(=O)N1c2ccccc2C(=O)Nc2cccnc21)C(=O)CCCCCN`, the Kb in experiment [5] was 5.62 µM; in experiment [3], 7.24 µM.
`CN(CCCCCCN)CCCCCCCCN(C)CCCCCCNCCCCC(=O)N1c2ccccc2C(=O)Nc2cccnc21`: the results for the Kb in experiment [5] and in experiment [3] were 0.000977 µM and 0.0195 µM, respectively.
Turning to `CN(CCCCCCCCN(C)C(=O)CCCCCNCCCCC(=O)N1c2ccccc2C(=O)Nc2cccnc21)C(=O)CCCCCN`, the negative logarithm of the Ki (pKi) is 7.20 in experiment [1], 7.15 in experiment [2] and 7.20 in experiment [4]. The Kb in experiment [3] was 0.0138 µM.
As for `CN(CCCCCCCCN(C)C(=O)CCCCCN(CC(=O)N1c2ccccc2C(=O)Nc2cccnc21)CC(=O)N1c2ccccc2C(=O)Nc2cccnc21)C(=O)CCCCCN(CC(=O)N1c2ccccc2C(=O)Nc2cccnc21)CC(=O)N1c2ccccc2C(=O)Nc2cccnc21`, the Kb was 0.0178 µM in experiment [5] and 2.14 µM in experiment [3].
For `CN(CCCCCCCCN(C)C(=O)CCCCCNCCC(=O)N1c2ccccc2C(=O)Nc2cccnc21)C(=O)CCCCCN`, the Kb in experiment [5] is 0.00912 µM; in experiment [3] it was 0.0182 µM.
Regarding `CN(CCCCCCCCN(C)C(=O)CCCCCNCC(=O)N1c2ccccc2C(=O)Nc2cccnc21)C(=O)CCCCCN`, the Kb in experiment [5] is 0.00977 µM; in experiment [3], 0.437 µM. In addition, the negative logarithm of the Ki (pKi) is 6.50 in experiment [1], 6.80 in experiment [2], 7.70 in experiment [4] and 7.35 in experiment [6].
On to `CN(CCCCCCCCN(C)C(=O)CCCCCN(CC(=O)N1c2ccccc2C(=O)Nc2cccnc21)CC(=O)N1c2ccccc2C(=O)Nc2cccnc21)C(=O)CCCCCNCC(=O)N1c2ccccc2C(=O)Nc2cccnc21`, for which the pKi in experiment [1] is 7.30; in experiment [2], 5.24; in experiment [4], 6.80. In addition, the Kb in experiment [3] is 0.55 µM.
For `COc1ccccc1CNCCCCCCNCCCCCCCCNCCCCCCNCc1ccccc1OC` [METHOCTRAMINE], the pKi is 6.02 in experiment [2] and 7.49 in experiment [4]. In addition, in experiment [3], the Kb is 0.363 µM.
For `CN(CCCCCCCCN(C)CCCCCCN(CC(=O)N1c2ccccc2C(=O)Nc2cccnc21)CC(=O)N1c2ccccc2C(=O)Nc2cccnc21)CCCCCCNCC(=O)N1c2ccccc2C(=O)Nc2cccnc21` [TRIPITRAMINE], the pKi in experiment [1] was 8.45; in experiment [2] it was 6.83; in experiment [4] it was 7.94.
